# TbMetRS inhib – Trypanosoma brucei MetRS inhibition. AID 624268. actives 0.4% (n = 360,000). inhibition, % at 11.9 µM. purified T. brucei MetRS, ATP depletion, Kinase-Glo luminescence;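 active = inhibition above a per-plate cutoff of the control wells' mean inhibition plus 3 SD, cut at about 5.5% in these data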;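 note: 0% = DMSO wells median and 100% = median of wells with control inhibitor compound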
#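 Test system – parasite MetRS enzyme · Reagent – substrates ATP, L-methionine and bulk Escherichia coli tRNA · Doses – 11.9 µM compound single dose, 0.9% DMSO · Times – 15 min enzyme-compound preincubation, 2 h reaction, 10 min detection, 25 °C · Signal – Kinase-Glo luminescence, ATP depletion format · Controls – DMSO-only wells as low control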
# UCH37 inh – inhibitors of human deubiquitinating enzyme UCH37; purified proteasome/UCH37, Ub-AMC cleavage fluorescence; actives 0.33% (n = 330,000); Q9Y5K5; inhibition, % (concentration not given with the values);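 active = mean inhibition over replicate wells above about 20%, limit read from the data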;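 note: 0% = compound-free wells with enzyme and 100% = wells lacking proteasome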
#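 System: Proteasome-associated human UCH37 deubiquitinase; Input: 0.15 nM proteasome in added enzyme buffer; Also added: Ub-AMC substrate from 1 µM stock; Incubation: 30 min compound-proteasome preincubation then 25 min substrate reaction, room temperature; Detection: fluorescence, ex 355 nm, em 460 nm; Read-out: % inhibition of Ub-AMC cleavage fluorescence; Benchmarks: no-proteasome and no-compound wells.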
# ATG4B inh – blocks human ATG4B protease cleavage of LC3 substrate | Q9Y4P1 | ATG4B cleavage of LC3-PLA2, NBD-HPC fluorescence, 1 h | inhibition, % at 8.33 µM | actives 0.51% (n = 340,000) | AID 504462; in the data active = inhibition above about 40%
# Target sequence (Q9Y4P1 whole entry, looked up): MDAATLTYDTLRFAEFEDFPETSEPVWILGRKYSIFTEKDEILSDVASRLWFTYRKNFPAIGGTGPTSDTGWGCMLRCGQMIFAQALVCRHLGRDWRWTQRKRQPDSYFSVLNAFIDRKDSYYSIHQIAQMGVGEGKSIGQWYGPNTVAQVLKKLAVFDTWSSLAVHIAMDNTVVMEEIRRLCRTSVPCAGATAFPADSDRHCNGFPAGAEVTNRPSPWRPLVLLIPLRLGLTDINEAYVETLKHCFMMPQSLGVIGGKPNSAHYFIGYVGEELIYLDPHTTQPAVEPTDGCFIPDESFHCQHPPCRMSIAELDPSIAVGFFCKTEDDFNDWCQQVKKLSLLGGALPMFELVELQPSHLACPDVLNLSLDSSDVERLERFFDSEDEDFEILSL
# Rin1-Abl PPI inh – blocks binding of human Rin1 to Abl. TR-FRET Rin1/Abl binding, biochemical. P00519+Q13671. actives 0.4% (n = 360,000). inhibition, % at 7.35 µM. AID 588664; in the data active = inhibition above about 5%, passing the limit was not always enough
# ATG4B confirm – ATG4B (human) inhibition, single-dose confirmed; shares compounds with ATG4B inh; ATG4B protease fluorescent substrate cleavage assay; inhibition, % at 8.33 µM; actives 92% (n = 320); AID 504757; in the data active = inhibition above about 39%
# PLA2 ctr – counter-screen for ATG4B inhibitors: human phospholipase A2 | actives 66% (n = 1,600) | AID 588402 | purified PLA2, NBD-C6-HPC fluorescence, 45 min | inhibition, % at 8.33 µM | shares compounds with ATG4B inh; in the data active = inhibition above about 50%
# Target sequence (P04054 whole entry, looked up): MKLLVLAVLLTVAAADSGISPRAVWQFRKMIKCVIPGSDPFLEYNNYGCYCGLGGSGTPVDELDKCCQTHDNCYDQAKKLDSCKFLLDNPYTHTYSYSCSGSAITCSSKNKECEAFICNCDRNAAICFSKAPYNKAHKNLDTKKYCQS
# * = called active by the depositor; · = no result shown. Rows were chosen to be rich in hits. Some 1.4% of all compounds tested hit in one or more screens of this group.
SMILES,TbMetRS inhib,UCH37 inh,ATG4B inh,Rin1-Abl PPI inh,PLA2 ctr,others
O=C(Nc1ccc(Cl)cc1)NC1CCCc2ccccc21 (stereo not given),-0.9,1.6,68.0*,2.7,66.2*,
Cc1cc(/C=N/NC(=O)C(O)(c2ccccc2)c2ccccc2)c(C)n1-c1cccc(C(=O)O)c1,-0.4,·,52.4*,-1.6,57.0*,
Cc1cccc(C)c1OCc1nc2ccccc2c(=O)n1/N=C/c1ccc(OCC(=O)O)cc1,-0.6,·,52.8*,-0.1,36.9,ATG4B confirm=61.8*
CCN(CC)CC(=O)Nc1sc(C)c(C)c1C(=O)c1ccc(C)cc1,0.5,2.3,2.0,-2.1,·,
Cc1ccccc1-c1cc(-c2ccccc2O)n[nH]1,-0.2,2.9,57.7*,-0.3,64.8*,
CN(NC(=O)COc1ccccc1)C1=NS(=O)(=O)c2ccccc21,-1.0,4.2,1.6,3.4,·,
O=C(N/N=C/c1ccccc1Cl)c1nc2ccc([N+](=O)[O-])cc2c(=O)[nH]1,-0.6,·,40.8*,4.0,43.2,ATG4B confirm=65.8*
COc1cc(/C=C/C(O)=C/C(=O)/C=C/c2ccc(O)cc2)ccc1O,-0.2,·,48.4*,1.2,47.2,
CCn1cc(C(=O)OCC(=O)c2cc(C)n(-c3ccc(OC(F)F)cc3)c2C)c(=O)c2ccc(C)nc21,-0.3,4.0,72.0*,-2.7,74.2*,
O=C(NCc1cccc(Cl)c1)c1cc(COc2ccc3ncccc3c2)on1,-0.3,4.3,19.0,0.7,·,
O=C(CCN1C(=O)/C(=C/c2ccccc2Cl)SC1=S)Nc1ccccc1C(=O)O,-0.8,6.7,58.0*,-0.1,51.3*,
O=c1[nH]c(Nc2ccccn2)cc2ccccc12,0.3,·,-9.5,0.5,·,
OC[C@@H]1CN(Cc2ccccc2)C[C@H](n2cnc3c(NC4CC4)ncnc32)O1,-0.2,·,·,1.9,·,
C/C(=N\NC(=O)c1c(Br)c(C)nn1C)c1cccc(NC(=O)C2CCC2)c1,-0.1,·,-7.8,-5.5,·,
CN(C)C(=S)NCc1ccccc1,-0.7,2.2,-3.3,0.0,·,
Cc1ccc(-n2cccc2/C=C2\C(=N)N3N=C(c4ccco4)SC3=NC2=O)cc1,-0.5,5.9,78.1*,0.3,62.0*,
CCOc1ccc(C(=O)Nc2cccc(-c3nc4ccccc4[nH]3)c2C)cc1[N+](=O)[O-],-0.5,·,0.2,-3.8,·,
CCOC(=O)C1=C(C)N=c2s/c(=C/c3cccc([N+](=O)[O-])c3O)c(=O)n2C1c1ccccc1 (stereo not given),-0.3,·,57.6*,2.3,27.3,
Cc1ccc(C)c(N=Nc2ccc(O)c3ncccc23)c1,-0.7,5.2,11.7,-0.5,·,
O=C1CC(c2cccnc2)c2cc3c(cc2N1)OCCO3 (stereo not given),-0.2,5.8,-4.6,5.4,·,
Cc1ccc(-c2noc(CN(C(=O)c3ccc4c(c3)OCO4)C(C)C)n2)cc1,-0.9,0.3,-6.9,1.9,·,
Cc1ccc(C(=O)c2c(NC(=O)c3ccccc3C)sc(C)c2C)cc1,0.4,6.3,63.2*,1.7,49.7,
c1ccc(Cc2c[nH]c3ccccc23)cc1,-0.4,1.8,-2.2,-0.4,·,
CC(C)(C)c1[nH]nc2c1C(c1ccc(OC(=O)c3ccco3)cc1)C(C#N)=C(N)O2 (stereo not given),-0.7,4.1,83.1*,-0.7,85.9*,
Cc1ccc(CS(=O)Cc2ccc(C(=O)NCc3ccccc3Cl)o2)cc1 (stereo not given),0.0,-0.8,41.8*,3.8,37.7,
SMILES,TbMetRS inhib,UCH37 inh,ATG4B inh,Rin1-Abl PPI inh,PLA2 ctr,others
CCOC(=O)CSc1nc2ccccc2c(=O)n1CC(C)C,-0.8,-0.4,57.4*,1.0,56.4*,
O=C(N[C@H](Cc1ccc(Cl)cc1)C(=O)O)OCC1c2ccccc2-c2ccccc21,0.0,5.4,78.5*,-1.2,86.3*,
Cc1ccc(NC(=S)NNC(=O)CSc2nc3ccccc3c(=O)n2-c2ccc(C)cc2)cc1,0.0,1.8,88.0*,-3.0,92.6*,
COc1ccc(N(C(=O)c2ccn[nH]2)C(C(=O)NC2CCCC2)c2ccc(F)cc2)cc1 (stereo not given),0.4,4.6,-16.3,-0.3,·,
Cc1cc(C(=O)N/N=C/c2cc(Br)cc(Br)c2OC(=O)c2cccc(F)c2)n[nH]1,-0.5,·,44.0*,0.9,42.0,
COc1ccc(-c2cnnc(N/N=C/c3ccc(C)o3)n2)cc1,-0.9,·,-4.1,0.6,·,
COc1ccc(NC(=O)CSc2nnc3ccc(-c4cccnc4)nn23)cc1OC,-0.3,0.9,2.5,-0.6,·,
O=C(Nc1ccc(Cl)cc1)N1CCSC1=NCc1ccccc1,-0.2,5.6,-8.3,-1.4,·,
CCOc1ccccc1NC(=O)CN1CCC(NC(=O)c2ccccc2)CC1,-1.0,0.7,4.1,-0.2,·,
NC(=O)c1ccc(-n2nnnc2Oc2ccccc2)cc1,-0.1,-0.2,54.5*,-5.1,49.8,
O=C(CCNC(=O)c1ccc(Br)cc1)Nc1nccs1,3.4,3.6,0.9,-1.8,·,
O=C(CNC(=O)c1ccc(Cl)cc1Cl)NCc1ccccn1,-0.1,0.2,0.8,2.9,·,
CCCCCCCCCCCCCCCC(O)C[N+](C)(C)CCO (stereo not given),-0.5,·,54.6*,-2.0,47.4,ATG4B confirm=56.3*
CC1CCN(C(=O)CSc2nc3c(c(=O)n2C)SCC3)CC1,0.5,7.6,9.0,1.9,·,
COc1cccc(NC(=O)CSc2nncn2-c2ccccn2)c1,-0.3,2.4,-8.5,5.7,·,
Nc1c(S(=O)(=O)O)cc(NC(=O)c2ccccc2)c2c1C(=O)c1ccccc1C2=O,-0.4,33.1*,75.8*,-4.2,68.4*,
Cc1cccc(Cc2cnc(N3C(=N)SC(C)C3=O)s2)c1 (stereo not given),-0.9,2.9,4.4,-1.0,·,
Cc1ccc(NC(=S)Nc2c(C)n(C)n(-c3ccccc3)c2=O)cc1Cl,-1.1,1.4,1.5,0.7,·,
COCCn1nnnc1CN1CCC(NC(=O)c2ccc(Br)cc2)CC1,-0.7,2.8,-3.0,-3.1,·,
COc1cc(/C=C2\SC(=O)N(CC(=O)Nc3ccccc3F)C2=O)cc(Cl)c1O,-0.8,·,1.1,1.8,·,
O=C1Nc2ccc(F)cc2C12Nc1ccccc1-c1nnc(SCc3ccccc3Cl)nc1O2 (stereo not given),0.4,2.4,43.2*,-5.2,77.4*,
O=C(O)c1ccc(N2C(=O)Nc3ccccc3N2O)cc1,-1.1,0.1,0.2,0.3,·,
Cc1ccc2nc(N/N=C/c3ccccc3F)nc(-c3ccccc3)c2c1,-0.2,·,46.2*,-1.5,39.6,ATG4B confirm=75.0*
CCCCCCCCCCCCCCCC[N+](C)(C)CCl,-0.5,·,56.0*,1.2,39.3,ATG4B confirm=57.0*
